HSF-1 act: increases HSF-1 driven luciferase reporter signal; 300,000 compounds, 1.7% hits; activation, % at 9 µM; AID 504408; NIH3T3-HGL HSF-1 luciferase reporter, MG132, 8 h; 100% = twice DMSO control signal;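 active = mean replicate activation of at least 50% with a set share of replicates each reaching 50%; inconclusive = only one of those two conditions met; inactive = mean below 50% and too few replicates reaching it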
SR-BI DiI inh: blocks mouse SR-BI lipid uptake from DiI-HDL | ldlA[mSR-BI] CHO cells, DiI-HDL uptake fluorescence, 3 h | inhibition, % at 12.5 µM | 320,000 compounds, 0.96% hits | AID 488896;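 active = mean replicate inhibition of at least 70% and a set share of replicates each scoring 70 or more; inconclusive = meets just one of the two criteria; inactive = fails both criteria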
Target sequence (Q61009 whole entry, looked up): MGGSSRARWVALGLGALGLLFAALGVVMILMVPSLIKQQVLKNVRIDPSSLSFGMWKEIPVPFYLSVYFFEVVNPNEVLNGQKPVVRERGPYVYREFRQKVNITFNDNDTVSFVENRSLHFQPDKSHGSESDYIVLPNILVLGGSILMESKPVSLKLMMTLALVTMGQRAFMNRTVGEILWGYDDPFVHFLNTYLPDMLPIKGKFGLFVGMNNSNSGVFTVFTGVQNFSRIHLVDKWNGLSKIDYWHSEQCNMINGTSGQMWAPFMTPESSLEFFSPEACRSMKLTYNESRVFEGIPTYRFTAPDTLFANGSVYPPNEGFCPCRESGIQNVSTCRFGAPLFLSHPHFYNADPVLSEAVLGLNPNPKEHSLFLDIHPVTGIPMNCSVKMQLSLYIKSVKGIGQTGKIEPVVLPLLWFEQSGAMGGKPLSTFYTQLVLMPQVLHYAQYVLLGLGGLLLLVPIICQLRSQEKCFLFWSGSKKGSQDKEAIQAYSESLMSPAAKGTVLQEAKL
SR-BI DiI-HDL act: activators of SR-BI mediated HDL lipid uptake. CHO ldlA[mSR-BI] cells, DiI-HDL uptake fluorescence, 3 h; 100 = double the neutral-control signal. activation, % at 12.5 µM. 320,000 compounds, 0.096% hits. AID 504775;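 active = mean replicate activation of at least 60% and every replicate at or above 60%; inconclusive = mean or all-replicate condition met, but not both; inactive = mean below 60% and not all replicates reaching 60%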
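Material: SR-BI-overexpressing, LDLR-lacking CHO cells | Dosing: Single compound concentration, delivered by pin transfer | Probe or stimulus: Labelled HDL, 10 µg/mL | Signal: Bottom-read cell fluorescence after medium removal, ex 550/em 595 nm | Schedule: 3 h, 37 °C | Evaluation: HDL uptake via cellular fluorescence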
Wnt act: activates Wnt/beta-catenin signaling in a reporter cell assay; 300,000 compounds, 1.2% hits; activation, % at 9.35 µM; AID 743398; activator, plate reader; in the data active = activation above about 30%, passing the limit was not always enough; inconclusive = no clear call, values can overlap the other calls
MITF act: activators of MITF-driven TRPM1 promoter activity in SK-MEL-5 cells; activation, % at 12.5 µM; 300,000 compounds, 0.75% hits; SK-MEL-5 TRPM1-promoter luciferase, 24 h; % of positive control, neutral wells = 0;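 active = mean activation of at least 80% with every replicate also reaching 80%; inconclusive = mean reaches 80% but some replicate falls short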
Numbers stand for hits; n = inactive; u = inconclusive; x = no result shown. An excerpt weighted towards active compounds, which were near 3.6% of everything screened.

SMILES	HSF-1 act	SR-BI DiI inh	SR-BI DiI-HDL act	Wnt act	MITF act
O=C(NC(=S)Nc1cc([N+](=O)[O-])ccc1Cl)c1ccccc1	54.0	n	n	n	n
Nn1c(SCCOc2ccccc2)nnc1-c1cccnc1	n	n	n	n	n
OCCC(N1CCOCC1)C(O)(c1ccccc1)c1ccccc1 (configuration not stated)	x	x	x	n	x
CC(=O)O[C@H]1C[C@@H](n2cnc3c(Cl)ncnc32)[C@@H]2OC(C)(C)O[C@@H]21	x	x	x	n	x
COc1ccc(OC)c(C(=O)/C=C/c2ccccc2C(F)(F)F)c1	212	n	n	n	n
CN(Cc1ccccc1)C(=O)c1cccc(NC(=O)Cc2ccc(NC(=O)C3CCCN(S(=O)(=O)c4cccc([N+](=O)[O-])c4)C3)cc2)c1 (configuration not stated)	x	x	x	n	x
CN(C)c1ccnc2sc3c(SCc4ccc(Cl)cc4)ncnc3c12	n	n	n	x	91
Nc1nc2ccccc2n1/N=C/c1ccc(-c2ccccc2)o1	n	n	n	52.6	x
COc1ccc(OC)c(CN2C(=O)CSCC2(C)C(=O)NC(C)C)c1 (configuration not stated)	x	x	x	n	x
O=C(COC(=O)c1ccc([N+](=O)[O-])o1)Nc1ccc2c(c1)OC(F)(F)O2	x	x	x	n	x
Cc1ccnc2nc(C(=O)Nc3nc4ccccc4s3)nn12	n	n	n	38	n
CSCCC(C(=O)NCc1ccccc1)n1c(-c2ccc3c(c2)CCO3)nc2ccccc21 (configuration not stated)	x	x	x	n	x
CCOC(=O)/C(N=Nc1ccc2c(c1)OCO2)=C(\C)O	n	n	n	n	115
COc1ccc2[nH]c(=O)c(CN(C(=O)COc3ccccc3)C(C)C)cc2c1	64	n	n	x	n
Cn1c(-c2ccccc2)cnc1SCC(=O)N1CCCc2ccccc21	66.8	n	n	n	n
CC1CCc2c(sc(NC(=S)NC(=O)c3ccccc3)c2C#N)C1 (configuration not stated)	59	x	x	n	n
O=C(CSC1CS(=O)(=O)c2cc([N+](=O)[O-])ccc21)NNC(=O)c1ccc(Cl)cc1 (configuration not stated)	61.3	n	n	n	x
CN(C)/C=C1\C(=O)N(c2ccc(Cl)cc2)CS1(=O)=O	n	n	n	x	n
COCc1cc(=O)[nH]c2cc(NC(=O)C3CC3)c(C)cc12	n	n	n	50	n
Cc1ccc(N2CS(=O)(=O)/C(=C/N(C)C)C2=O)cc1	n	n	n	49	n
CS(=O)(=O)c1sc(C#N)c2c1C(=O)CC(c1ccccc1)C2 (configuration not stated)	89	n	n	n	x
O=C(Nc1ccc(-c2csc(Nc3ccc(Cl)cc3)n2)cc1)c1cccc(C(F)(F)F)c1	n	x	x	n	x
O=C(NCC(c1ccco1)N1CCCC1)c1cc(=O)[nH]c2ccccc12 (configuration not stated)	x	n	n	58	n
COC(=O)[C@@]12C[C@@H](CC(=O)NCCC(C)C)C(=O)N(Cc3cccc4ccccc34)C1=CCC(C)(C)C2	x	x	x	n	x
Cn1ncc([N+](=O)[O-])c1C(=O)Nc1ccc(-c2nc3ccccc3o2)cc1	56	n	n	n	n
SMILES	HSF-1 act	SR-BI DiI inh	SR-BI DiI-HDL act	Wnt act	MITF act
COC(=O)c1nn(-c2cccc(C)c2)c2nnc(Cc3ccc(C)cc3)c(=O)n12	n	n	n	n	n
COC(=O)[C@]12C[C@H](CC(=O)NCc3ccccc3)C(=O)N(Cc3ccccc3)C1=C[C@H](C(C)(C)C)O[C@@H]2C	x	x	x	n	x
O=[N+]([O-])c1ccc(NN=Cc2ccc(O)cc2)nc1	x	n	n	67	n
O=C1CS/C(=N/N=C/c2c[nH]c3ccccc23)N1	n	x	x	n	x
O=C(NN=Cc1ccc(OC(F)F)cc1)c1ccc(NS(=O)(=O)c2cccs2)cc1	x	n	n	51	n
Cc1cccc(C(C)C)c1NC(=O)COC(=O)CCC(=O)N(CC(C)C)c1c(N)n(CC(C)C)c(=O)[nH]c1=O	x	x	x	n	x
O=C(c1ccccc1)c1c(-c2ccccc2)[nH]n(-c2ccccc2)c(=O)c1=O	n	n	n	n	n
COc1ccc(C)cc1NC(=O)CSc1nnc(COc2ccc(Cl)cc2)n1Cc1ccco1	106.6	n	n	n	x
CN(C)c1cccc2c(S(=O)(=O)NCC3CCN(C(=O)C(=O)c4cccs4)CC3)cccc12	x	x	x	n	x
O=C(COC(=O)c1cncc(Br)c1)NCc1ccccc1	53	n	n	n	n
COc1ccc2oc(C(=O)NC3CCCCC3)c(C)c2c1	61	n	n	n	112
CN(CC1COc2ccccc2O1)C(=O)CCNS(=O)(=O)c1ccc(F)c(Cl)c1 (configuration not stated)	x	x	x	n	x
